# Experimental data reported in ChEMBL document CHEMBL3808388 (J Med Chem, 2016).
# Calls of active or inactive are those of the source. The rule behind the calls is not given here.
# Key:
# Rhodopsin kinase GRK1 = molecular target: T1, Rhodopsin kinase GRK1 (Homo sapiens, UniProt Q15835); experiment: Inhibition of GRK1 (unknown origin) using tubulin as substrate by SDS-PAGE method
# T1 sequence (Q15835 whole entry): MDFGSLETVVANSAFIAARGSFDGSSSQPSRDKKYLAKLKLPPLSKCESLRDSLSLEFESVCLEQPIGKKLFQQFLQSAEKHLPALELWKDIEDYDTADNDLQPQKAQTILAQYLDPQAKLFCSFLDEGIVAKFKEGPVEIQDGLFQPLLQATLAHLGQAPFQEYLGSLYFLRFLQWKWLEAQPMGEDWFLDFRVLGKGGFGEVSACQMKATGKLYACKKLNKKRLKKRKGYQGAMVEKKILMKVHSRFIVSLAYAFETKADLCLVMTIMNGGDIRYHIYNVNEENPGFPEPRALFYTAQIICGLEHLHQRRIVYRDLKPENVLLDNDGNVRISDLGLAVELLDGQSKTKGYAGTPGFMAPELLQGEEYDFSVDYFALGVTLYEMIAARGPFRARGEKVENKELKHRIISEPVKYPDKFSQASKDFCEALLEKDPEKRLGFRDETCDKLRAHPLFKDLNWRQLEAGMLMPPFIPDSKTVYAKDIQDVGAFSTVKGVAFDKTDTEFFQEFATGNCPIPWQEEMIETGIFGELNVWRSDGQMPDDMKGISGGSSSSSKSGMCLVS
# [1] = molecular target: G protein-coupled receptor kinase 5 (Homo sapiens, UniProt P34947); experiment: Inhibition of GRK5 (unknown origin) using tubulin as substrate by SDS-PAGE method
# [2] = Inhibition of PKA (unknown origin) using CREBtide as substrate by ADP-Glo kinase assay; design: species or system Homo sapiens
# Procedure, shortened: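 ADP-Glo luminescence assay following the manufacturer's protocol. Inhibition curves were fitted from luminescence. IC50s are averages of three separate experiments, each run in duplicate.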
# [3] = molecular target: T2, Beta-adrenergic receptor kinase 1 (Mus musculus) (UniProt Q99MK8); experiment: Inhibition of GRK2 in C57BL/6 mouse cardiomyocytes assessed as increase in contractility at 0.5 uM preincubated for 10 mins followed by beta adrenergic receptor agonist isoproterenol addition for 2 mins; assay type: cell-based
# T2 sequence (whole entry): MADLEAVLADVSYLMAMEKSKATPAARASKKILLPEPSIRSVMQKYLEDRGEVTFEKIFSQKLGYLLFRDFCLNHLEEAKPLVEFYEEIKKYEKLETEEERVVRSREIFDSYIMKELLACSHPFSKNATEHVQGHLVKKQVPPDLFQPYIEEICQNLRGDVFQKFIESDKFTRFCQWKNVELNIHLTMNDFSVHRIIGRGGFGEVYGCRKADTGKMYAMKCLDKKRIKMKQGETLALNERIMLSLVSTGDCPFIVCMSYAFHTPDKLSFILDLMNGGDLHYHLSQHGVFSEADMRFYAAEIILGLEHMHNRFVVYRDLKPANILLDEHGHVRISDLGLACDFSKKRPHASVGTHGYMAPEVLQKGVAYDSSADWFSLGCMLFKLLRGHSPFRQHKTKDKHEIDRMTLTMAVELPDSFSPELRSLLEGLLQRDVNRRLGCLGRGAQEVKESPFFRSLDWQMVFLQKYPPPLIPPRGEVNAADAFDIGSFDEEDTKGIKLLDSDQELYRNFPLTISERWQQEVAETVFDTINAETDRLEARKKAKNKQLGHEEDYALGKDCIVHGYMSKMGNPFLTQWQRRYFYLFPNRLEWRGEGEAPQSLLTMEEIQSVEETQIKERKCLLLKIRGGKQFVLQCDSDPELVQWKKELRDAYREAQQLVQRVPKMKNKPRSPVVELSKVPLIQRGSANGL
# [4] = molecular target: T3, Rho-associated protein kinase 1 (Homo sapiens, UniProt Q13464); experiment: Inhibition of ROCK1 (unknown origin) by ADP-Glo kinase assay
# Target sequence in this assay (Q13464 whole entry): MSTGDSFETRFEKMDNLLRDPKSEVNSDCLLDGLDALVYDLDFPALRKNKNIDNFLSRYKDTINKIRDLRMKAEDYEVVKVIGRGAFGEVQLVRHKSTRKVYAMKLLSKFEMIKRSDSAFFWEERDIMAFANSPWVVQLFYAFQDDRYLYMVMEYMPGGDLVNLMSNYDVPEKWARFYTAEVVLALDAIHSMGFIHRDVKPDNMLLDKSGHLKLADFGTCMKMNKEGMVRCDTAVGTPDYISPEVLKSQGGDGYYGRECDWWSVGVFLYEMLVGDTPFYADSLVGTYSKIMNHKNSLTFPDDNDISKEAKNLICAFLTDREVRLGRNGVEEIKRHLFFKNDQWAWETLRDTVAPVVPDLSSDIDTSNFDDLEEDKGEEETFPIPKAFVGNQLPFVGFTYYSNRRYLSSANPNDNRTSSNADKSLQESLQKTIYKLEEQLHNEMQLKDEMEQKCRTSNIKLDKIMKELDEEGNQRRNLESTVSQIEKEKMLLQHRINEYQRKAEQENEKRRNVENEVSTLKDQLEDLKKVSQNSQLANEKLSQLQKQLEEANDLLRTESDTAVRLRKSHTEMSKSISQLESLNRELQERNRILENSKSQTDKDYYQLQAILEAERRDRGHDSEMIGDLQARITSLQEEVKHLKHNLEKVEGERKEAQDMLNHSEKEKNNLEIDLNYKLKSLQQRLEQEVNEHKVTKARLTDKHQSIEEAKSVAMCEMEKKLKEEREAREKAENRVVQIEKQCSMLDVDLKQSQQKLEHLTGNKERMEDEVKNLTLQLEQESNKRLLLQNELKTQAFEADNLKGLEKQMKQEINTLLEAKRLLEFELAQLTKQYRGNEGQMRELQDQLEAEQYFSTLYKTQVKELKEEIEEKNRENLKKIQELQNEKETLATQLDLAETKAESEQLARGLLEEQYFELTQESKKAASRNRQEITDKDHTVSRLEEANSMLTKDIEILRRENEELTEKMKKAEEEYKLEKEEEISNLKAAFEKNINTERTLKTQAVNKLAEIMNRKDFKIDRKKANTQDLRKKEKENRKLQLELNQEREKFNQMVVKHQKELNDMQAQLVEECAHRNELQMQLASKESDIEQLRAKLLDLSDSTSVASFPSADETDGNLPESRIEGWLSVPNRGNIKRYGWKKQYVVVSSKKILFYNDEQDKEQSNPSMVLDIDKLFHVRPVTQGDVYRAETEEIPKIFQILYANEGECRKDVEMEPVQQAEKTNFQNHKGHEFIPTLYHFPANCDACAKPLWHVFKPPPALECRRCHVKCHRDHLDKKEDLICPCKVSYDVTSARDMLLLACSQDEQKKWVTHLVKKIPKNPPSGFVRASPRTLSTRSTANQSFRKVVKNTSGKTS
# [5] = molecular target: T3, Rho-associated protein kinase 1; experiment: Inhibition of ROCK1 (unknown origin) at 10 uM by ADP-Glo kinase assay
# Procedure, shortened: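 ADP-Glo luminescence assay following the manufacturer's protocol. Percent inhibition was read at a single 10 μM inhibitor concentration.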
# Target sequence in this assay (Q13464 2-1354 limits assumed): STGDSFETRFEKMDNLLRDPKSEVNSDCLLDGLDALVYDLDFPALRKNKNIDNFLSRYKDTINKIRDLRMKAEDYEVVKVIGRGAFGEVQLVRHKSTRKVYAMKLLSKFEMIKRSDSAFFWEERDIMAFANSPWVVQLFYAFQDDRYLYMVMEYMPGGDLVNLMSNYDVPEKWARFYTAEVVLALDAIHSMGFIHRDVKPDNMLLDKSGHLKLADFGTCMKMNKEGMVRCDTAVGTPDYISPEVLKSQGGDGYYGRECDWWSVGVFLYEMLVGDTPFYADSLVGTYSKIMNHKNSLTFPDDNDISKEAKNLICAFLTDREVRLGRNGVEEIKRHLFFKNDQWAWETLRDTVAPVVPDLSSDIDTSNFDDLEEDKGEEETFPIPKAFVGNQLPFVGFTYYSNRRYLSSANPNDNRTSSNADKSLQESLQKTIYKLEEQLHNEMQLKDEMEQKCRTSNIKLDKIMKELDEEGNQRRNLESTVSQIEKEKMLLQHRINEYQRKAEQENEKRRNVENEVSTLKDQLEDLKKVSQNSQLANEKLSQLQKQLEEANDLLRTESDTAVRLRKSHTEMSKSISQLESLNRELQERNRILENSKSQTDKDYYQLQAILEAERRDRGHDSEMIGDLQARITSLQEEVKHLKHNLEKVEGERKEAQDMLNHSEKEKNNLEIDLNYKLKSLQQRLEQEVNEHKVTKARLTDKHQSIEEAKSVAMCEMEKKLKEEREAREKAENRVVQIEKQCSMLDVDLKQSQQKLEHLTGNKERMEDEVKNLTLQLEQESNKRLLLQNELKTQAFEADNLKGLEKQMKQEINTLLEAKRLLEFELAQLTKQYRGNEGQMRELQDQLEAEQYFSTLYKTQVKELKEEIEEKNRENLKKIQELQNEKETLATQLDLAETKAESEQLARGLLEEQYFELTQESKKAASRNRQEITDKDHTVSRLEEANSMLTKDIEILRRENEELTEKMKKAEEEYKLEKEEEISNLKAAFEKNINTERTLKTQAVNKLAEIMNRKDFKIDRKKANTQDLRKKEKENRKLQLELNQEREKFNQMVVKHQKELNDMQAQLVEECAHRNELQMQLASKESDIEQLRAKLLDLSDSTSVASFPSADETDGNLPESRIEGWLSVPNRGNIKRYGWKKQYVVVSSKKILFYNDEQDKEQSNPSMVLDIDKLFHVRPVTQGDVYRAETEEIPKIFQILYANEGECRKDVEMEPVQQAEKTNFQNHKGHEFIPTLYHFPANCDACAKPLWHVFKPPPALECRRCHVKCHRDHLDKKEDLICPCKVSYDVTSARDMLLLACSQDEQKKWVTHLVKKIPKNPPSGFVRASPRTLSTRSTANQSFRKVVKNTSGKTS
# [6] = molecular target: T2, Beta-adrenergic receptor kinase 1 (Mus musculus); experiment: Inhibition of GRK2 in C57BL/6 mouse cardiomyocytes assessed as increase in contractility at 1 uM preincubated for 10 mins followed by beta adrenergic receptor agonist isoproterenol addition for 2 mins; assay type: cell-based
# G protein-coupled receptor kinase 5, sequence (P34947 whole entry): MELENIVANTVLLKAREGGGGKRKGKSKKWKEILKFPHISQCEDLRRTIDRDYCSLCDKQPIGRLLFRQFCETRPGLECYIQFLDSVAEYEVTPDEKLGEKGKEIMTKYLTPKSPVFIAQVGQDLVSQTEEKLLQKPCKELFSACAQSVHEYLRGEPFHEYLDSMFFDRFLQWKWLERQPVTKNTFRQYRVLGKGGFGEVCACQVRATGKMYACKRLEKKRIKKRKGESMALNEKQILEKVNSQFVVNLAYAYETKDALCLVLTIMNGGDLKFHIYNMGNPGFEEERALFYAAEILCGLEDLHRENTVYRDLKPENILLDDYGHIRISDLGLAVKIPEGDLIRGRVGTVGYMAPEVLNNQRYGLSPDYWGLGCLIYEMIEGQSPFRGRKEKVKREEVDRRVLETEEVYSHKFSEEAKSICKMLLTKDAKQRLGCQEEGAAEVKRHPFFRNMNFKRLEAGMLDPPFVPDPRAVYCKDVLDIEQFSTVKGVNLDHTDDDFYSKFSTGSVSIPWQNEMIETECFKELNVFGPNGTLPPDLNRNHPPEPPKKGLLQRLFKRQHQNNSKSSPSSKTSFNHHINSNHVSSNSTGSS
IC50 (Rhodopsin kinase GRK1) [µM],IC50 [1] [µM],IC50 [2] [µM],Activity [3],IC50 [4] [µM],inhibition [5] [%],Activity [6],Structure (SMILES)
> 100,,> 100,,,,,CC1=C(C(=O)Nc2ccc3[nH]ncc3c2)C(c2ccc(F)c(C(=O)NCCc3c(C)cccc3C)c2)NC(=O)N1 (stereo unspecified)
> 100,6.2,> 100,,,,,CC1=C(C(=O)Nc2ccc3[nH]ncc3c2)C(c2ccc(F)c(C(=O)NCCc3ccccn3)c2)NC(=O)N1 (stereo unspecified)
> 100,> 100,> 100,,0.56,,,CNC(=O)c1cc(C2NC(=O)NC(C)=C2C(=O)Nc2ccc3[nH]ncc3c2)ccc1F (stereo unspecified)
> 100,,> 100,,2.1,,,CC1=C(C(=O)N(C)c2ccc3[nH]ncc3c2)C(c2ccc(F)c(C(=O)NCc3c(C)cccc3C)c2)NC(=O)N1 (stereo unspecified)
,,> 100,,,10,,Fc1ccc([C@@H]2CCNC[C@H]2COc2ccc3c(c2)OCO3)cc1 [PAROXETINE]
> 100,> 100,> 100,,,,,COc1cccc(OC)c1CNC(=O)Cc1cc(C2NC(=O)NC(C)=C2C(=O)Nc2ccc3[nH]ncc3c2)ccc1F (stereo unspecified)
> 100,,78.1,,0.19,,,CC1=C(C(=O)Nc2ccc3[nH]ncc3c2)C(c2ccc(F)c(C(=O)O)c2)NC(=O)N1 (stereo unspecified)
> 100,,> 100,,,,,CC1=C(C(=O)Nc2ccc3[nH]ncc3c2)C(c2ccc(F)c(C(=O)NCc3ncccc3C)c2)NC(=O)N1 (stereo unspecified)
> 100,> 100,> 100,,,,,CC1=C(C(=O)Nc2ccc3[nH]ncc3c2)C(c2ccc(F)c(C(=O)NCc3c(Cl)cccc3Cl)c2)NC(=O)N1 (stereo unspecified)
> 100,> 100,> 100,,,,,CC1=C(C(=O)Nc2ccc3c(c2)OCO3)C(c2ccc(F)c(C(=O)NCc3ccccn3)c2)NC(=O)N1 (stereo unspecified)
> 100,,> 100,,,,Active,CC1=C(C(=O)Nc2ccc3[nH]ncc3c2)C(c2ccc(F)c(C(=O)NCc3c(C)cccc3C)c2)NC(=O)N1 (stereo unspecified)
> 100,8.1,> 100,,,,,COc1ccc(CNC(=O)c2cc(C3NC(=O)NC(C)=C3C(=O)Nc3ccc4[nH]ncc4c3)ccc2F)cc1 (stereo unspecified)
> 100,,> 100,,,,,CC1=C(C(=O)Nc2ccc3[nH]ncc3c2)C(c2ccc(F)c(CC(=O)NCc3c(C)cccc3C)c2)NC(=O)N1 (stereo unspecified)
> 100,,,,0.1,,Active,CC1=C(C(=O)Nc2ccc3[nH]ncc3c2)C(c2ccc(F)cc2)NC(=O)N1 (stereo unspecified) [GSK-180736A]
> 100,> 100,> 100,,,,,CC1=C(C(=O)Nc2ccc3[nH]ncc3c2)C(c2ccc(F)c(CC(=O)NCc3c(C(F)(F)F)cccc3C(F)(F)F)c2)NC(=O)N1 (stereo unspecified)
> 100,> 100,> 100,,,,,CC1=C(C(=O)Nc2ccc3[nH]ncc3c2)C(c2ccc(F)c(C(=O)NCc3cc(C(F)(F)F)cc(C(F)(F)F)c3)c2)NC(=O)N1 (stereo unspecified)
> 100,,> 100,,0.084,,,CC1=C(C(=O)Nc2ccc3[nH]ncc3c2)C(c2ccc(F)c(C(=O)NCCc3ccncc3)c2)NC(=O)N1 (stereo unspecified)
> 100,3.8,> 100,,,,,COc1cccc(CNC(=O)c2cc(C3NC(=O)NC(C)=C3C(=O)Nc3ccc4[nH]ncc4c3)ccc2F)c1 (stereo unspecified)
,1.8,,,0.012,,,CC1=C(C(=O)Nc2ccc3[nH]ncc3c2)C(c2ccc(F)c(C(=O)NCc3nccc4ccccc34)c2)NC(=O)N1 (stereo unspecified)
> 100,> 100,> 100,Active,,0,,COc1cccc(OC)c1CNC(=O)c1cc(C2NC(=O)NC(C)=C2C(=O)Nc2ccc3[nH]ncc3c2)ccc1F (stereo unspecified)
> 100,> 100,> 100,,,22,,CC1=C(C(=O)Nc2ccc3[nH]ncc3c2)C(c2ccc(F)c(C(=O)NCc3c(C(F)(F)F)cccc3C(F)(F)F)c2)NC(=O)N1 (stereo unspecified)
> 100,5,> 100,Active,0.11,,,CC1=C(C(=O)Nc2ccc3[nH]ncc3c2)C(c2ccc(F)c(C(=O)NCc3c(F)cccc3F)c2)NC(=O)N1 (stereo unspecified)

Structure (SMILES),IC50 (Rhodopsin kinase GRK1) [µM],IC50 [1] [µM],IC50 [2] [µM],Activity [3],IC50 [4] [µM],inhibition [5] [%],Activity [6]
COc1ccccc1CNC(=O)c1cc(C2NC(=O)NC(C)=C2C(=O)Nc2ccc3[nH]ncc3c2)ccc1F (stereo unspecified),16,2.3,> 100,,,,
CC1=C(C(=O)Nc2ccc3[nH]ncc3c2)C(c2ccc(F)c(C(=O)NCc3ccccn3)c2)NC(=O)N1 (stereo unspecified),3.9,,> 100,Active,,,
CC1=C(C(=O)Nc2ccc3[nH]ncc3c2)C(c2ccc(F)c(C(=O)NCc3ccccc3)c2)NC(=O)N1 (stereo unspecified),71,4.7,> 100,,,,
CCCn1c(CNc2cccc(C(=O)NCc3c(F)cccc3F)c2)nnc1-c1ccncn1,9,2.2,,,,10,
CC1=C(C(=O)Nc2ccc3[nH]ncc3c2)C(c2ccc(F)c(C(=O)NCc3cccc(F)c3)c2)NC(=O)N1 (stereo unspecified),11.9,,> 100,,,,
